Data: ChEMBL document CHEMBL3244284, “(2-Carboxy-1,4-dihydro-4-oxoquinolyl)oxamic acids and (2-carboxy-1,4-dihydro-4-oxobenzo[h]quinolyl)oxamic acids as antiallergy agents” (1977)

What was measured:
Rattus norvegicus [1] = species: Rattus norvegicus; assay: Antiallergic activity in Sprague-Dawley rat assessed as inhibition of egg albumin/ Hemophilus pertussis antibody-induced passive cutaneous anaphylaxis (PCA) reaction; format: functional; conditions: read-out: ID50 (the source's name)
How it was run: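 Rats immunized ip with 0.5 mg egg albumin plus 0.5 cm3 heat-killed H. pertussis vaccine; serum collected at 18-20 days. Five 0.1-ml serum dilutions given intradermally on shaved back of 200-g rats. At 72 h, iv challenge with 4 mg EA plus 0.5% Evans blue; compound in THAM solution iv at challenge. Inhibition of spot count versus untreated; ID50 from 3-4 doses, six rats each.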

Rattus norvegicus [2] = species: Rattus norvegicus; assay: Ratio of disodium cromoglycate ID50 to compound ID50 for antiallergic activity in Sprague-Dawley rat by passive cutaneous anaphylaxis (PCA) reaction; format: functional

With `O=C(O)C(=O)Nc1cccc2c1ccc1c(=O)cc(C(=O)O)[nH]c12` as the compound, how does the ED50 (Rattus norvegicus [1]) read?
The ED50 was 0.1 mg/kg.

What about the Ratio (Rattus norvegicus [2]) of the same compound?
Its Ratio is 25.

Which ED50 (Rattus norvegicus [1]) does the source give for `Cc1ccc(NC(=O)C(=O)O)c2c(=O)cc(C(=O)O)[nH]c12` here?
The ED50 was 0.4 mg/kg.

How did the ED50 (Rattus norvegicus [1]) turn out when `O=C(O)C(=O)Nc1ccc(Cl)c2[nH]c(C(=O)O)cc(=O)c12` was run?
Its ED50 is 0.3 mg/kg.

For `COc1ccc(NC(=O)C(=O)O)c2c(=O)cc(C(=O)O)[nH]c12`, which ED50 (Rattus norvegicus [1]) is on record?
The ED50 was 0.7 mg/kg.

How did the ED50 (Rattus norvegicus [1]) turn out when `O=C(O)C(=O)Nc1ccc2[nH]c(C(=O)O)cc(=O)c2c1` was run?
The ED50 was 7 mg/kg.

How did the ED50 (Rattus norvegicus [1]) turn out when `Cc1cc(NC(=O)C(=O)O)cc2c(=O)cc(C(=O)O)[nH]c12` was run?
The ED50 was 0.1 mg/kg.

What about the Ratio (Rattus norvegicus [2]) of the same compound?
Its Ratio is 25.

How did the ED50 (Rattus norvegicus [1]) turn out when `Cc1c(NC(=O)C(=O)O)ccc2c(=O)cc(C(=O)O)[nH]c12` was run?
Its ED50 is 0.1 mg/kg.

What about the Ratio (Rattus norvegicus [2]) of the same compound?
Its Ratio is 25.

For `O=C(O)C(=O)Nc1cc2c(=O)cc(C(=O)O)[nH]c2c2ccccc12`, which ED50 (Rattus norvegicus [1]) is on record?
Its ED50 is 0.5 mg/kg.

How did the ED50 (Rattus norvegicus [1]) turn out when `O=C([O-])c1cc(=O)c2c(OCC(O)COc3cccc4oc(C(=O)[O-])cc(=O)c34)cccc2o1.[Na+].[Na+]` [CROMOLYN SODIUM] was run?
Its ED50 is 2.5 mg/kg.
